# Results taken from ChEMBL document CHEMBL1122741, “Substituted 5,6-dihydrofuro[3,2-f]-1,2-benzisoxazole-6-carboxylic acids: high-ceiling diuretics with uricosuric activity” (J Med Chem, 1984).
# The source made the active and inactive calls. The calls are words filed in the database; no cut-off is given here.
# Tested on: Mus musculus
# Assay: ED6 (natriuretic potency) is the oral dose(mg/kg) required to produce an excretion of 6 milliequivalents of Na+per kilogram during 0-4 hr in male mice (Highest dose tested was 50 mg/kg)
# Assay type: functional
# Details: 50 mg/kg
# Procedure, shortened: (§1)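 Male mice, 16-30 g, fed ad libitum beforehand. Compound in 0.2% hydroxypropylmethylcellulose given po at 10 mL/kg, then 0.9% saline po at 3% of body weight. Five mice pooled per metabolism cage, four cages per dose. Combined urine collected 0-4 h and assayed for Na+, K+, Cl-, uric acid as mequiv/kg per cage. ED6 from regression of Na+ against log dose.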
row,Structure (SMILES),ED6 [mg/kg]
1,O=C(O)C1Cc2cc3c(-c4ccccc4F)noc3c(Cl)c2O1 (stereo in doubt; 15k),4.2
2,O=C(O)C1Cc2cc3c(-c4ccccc4F)noc3c(Cl)c2O1 (stereo in doubt; 29),2.95

# Tested on: Mus musculus
# Assay: ED6 (natriuretic potency) is the oral dose(mg/kg) required to produce an excretion of 6 milliequivalents of Na+per kilogram during 0-4 hr in male mice (Highest dose tested was 50 mg/kg); Inactive
# Assay type: functional, organism-based
# Parameters: dose 50 mg/kg
# Details: not given
# Procedure, shortened: as §1
row,Structure (SMILES),ED6
1,CCOC(=O)C1Cc2cc3c(-c4ccccc4F)noc3c(Cl)c2O1 (stereo not given),inactive
2,N#CC1Cc2cc3c(-c4ccccc4F)noc3c(Cl)c2O1 (stereo not given),inactive
3,COc1c2c(cc3c(-c4ccccc4F)noc13)CC(C(=O)O)O2 (stereo not given),inactive
4,O=C(O)C1Cc2cc3c(-c4cccc(F)c4)noc3c(Cl)c2O1 (stereo not given),inactive
5,O=C(O)C1Cc2cc3c(-c4ccccc4F)noc3c(Cl)c2O1 (stereo in doubt; 30) [listing 1 of 2 here],inactive
6,Cc1noc2c(Cl)c3c(cc12)CC(C(=O)O)O3 (stereo not given),inactive
7,O=C(O)C1Cc2cc3c(-c4ccc(O)cc4)noc3c(Cl)c2O1 (stereo not given),inactive
8,O=C(O)C1Cc2cc3c(-c4ccccc4Cl)noc3c(Cl)c2O1 (stereo not given),inactive
9,O=C(O)C1Cc2cc3c(-c4cccs4)noc3c(Cl)c2O1 (stereo not given),inactive

# Tested on: not listed separately
# Assay: urate excreted in 6 Cebus monkey''s during 0-6 hr
# Assay type: ADME
# Details: in vivo
# Procedure, shortened: (§2)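 Male and female Cebus monkeys, 4-6 per group, fasted for 6 h after dosing, water ad libitum. 20 mg/kg in 0.2% hydroxypropylmethylcellulose at 1.0 mL/kg by nasogastric tube, then water load of 5% body weight. Urine collected in metabolism pans at 2, 6 and 24 h and assayed for uric acid. Urate in mg/kg over 0-6 h, mean ± SEM.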
row,Excretion [mg/kg],Structure (SMILES)
1,8.34,O=C(O)C1Cc2cc3c(-c4ccccc4F)noc3c(Cl)c2O1 (stereo in doubt; 29)

# Tested on: Mus musculus
# Assay: Na+ excretion mequiv/kg in saline-loaded mice administered at a dose 10 […] perorally
# Assay type: ADME, organism-based
# Details: in vivo, po
# Procedure, shortened: (§3)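 Saline-loaded male mice, 16-30 g. Compound po in 0.2% hydroxypropylmethylcellulose at 10 mL/kg, vehicle alone for controls, followed by 0.9% saline po at 3% of body weight. Doses were 0.3-250 mg/kg po. Five mice per metabolism cage, four cages per dose, pooled urine collected for 4 h. Na+ reported as mean ± SEM mequiv/kg; ANOVA with Duncan's test or unpaired t test against control.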
row,Na+ excretion [m equiv kg-1],Structure (SMILES)
1,3.7,O=C(O)COc1ccc(C(=O)c2cccs2)c(Cl)c1Cl

# Tested on: Rattus norvegicus
# Assay: ED2(natriuretic potency) is the oral dose(mg/kg) required to produce an excretion of 2 milliequivalents of Na+per kilogram during 0-4 hr in female rats (Highest dose tested was 100 mg/kg)
# Assay type: functional
# Details: not given
# Procedure, shortened: (§4)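 Female Sprague-Dawley rats, 175-225 g, on sucrose and water for 18 h, given 5 mg DOCA sc 2 h before dosing. Compound in 0.2% methylcellulose given by gavage at 2 mL/kg, then a 30 mL/kg load of 0.34% NaCl/0.69% KCl. Individual metabolism cages, urine collected 0-4 h for Na+, K+, Cl-. Two-stage two-dose screen at 2 rats/dose, then at least four doses at 4 rats/dose. ED2 taken from regression of Na+ excretion against log dose.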
row,Structure (SMILES),ED2 [mg/kg]
1,O=C(O)C1Cc2cc3c(-c4ccccc4F)noc3c(Cl)c2O1 (stereo in doubt; 15k),40
2,COc1c2c(cc3c(-c4ccccc4F)noc13)CC(C(=O)O)O2 (stereo not given),210
3,O=C(O)C1Cc2cc3c(-c4cccc(F)c4)noc3c(Cl)c2O1 (stereo not given),63
4,Cc1noc2c(Cl)c3c(cc12)CC(C(=O)O)O3 (stereo not given),40
5,O=C(O)C1Cc2cc3c(-c4ccc(O)cc4)noc3c(Cl)c2O1 (stereo not given),190
6,O=C(O)C1Cc2cc3c(-c4ccccc4Cl)noc3c(Cl)c2O1 (stereo not given),22.5
7,O=C(O)C1Cc2cc3c(-c4cccs4)noc3c(Cl)c2O1 (stereo not given),>100

# Tested on: not listed separately
# Assay: urate excreted in 4 Cebus monkey''s during 0-6 hr
# Assay type: ADME
# Details: in vivo
# Procedure, shortened: as §2
row,Excretion [mg/kg],Structure (SMILES)
1,7.08,O=C(O)C1Cc2cc3c(-c4ccccc4F)noc3c(Cl)c2O1 (stereo in doubt; 15k)
2,11.81,O=C(O)COc1ccc(C(=O)c2cccs2)c(Cl)c1Cl

# Tested on: Canis familiaris
# Assay: Na+ excretion mequiv /kg in conscious female dogs administered perorally during 0-6 hr
# Assay type: ADME, organism-based, Canis lupus familiaris
# Details: dog, in vivo, po
# Procedure, shortened: (§5)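 Conscious female dogs dosed at 3 mg/kg po, except one reference at 10 mg/kg, one dose per dog. Urine collected to 6 h and centrifuged; heparinized venous plasma taken at each collection. Na+ and urate measured by standard methods, mean ± SEM over 0-6 h. Compared with vehicle by ANOVA/Duncan's test or unpaired t test.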
row,Na+ excretion [m equiv kg-1],Structure (SMILES)
1,7.6,O=C(O)C1Cc2cc3c(-c4ccccc4F)noc3c(Cl)c2O1 (stereo in doubt; 29)
2,0.62,O=C(O)C1Cc2cc3c(-c4ccccc4F)noc3c(Cl)c2O1 (stereo in doubt; 30) [listing 2 of 2 here]

# Tested on: Mus musculus
# Assay: Na+ excretion mequiv /kg in saline-loaded mice administered at a dose 10 […] perorally
# Assay type: ADME, organism-based
# Details: in vivo, po
# Procedure, shortened: as §3
row,Na+ excretion [m equiv kg-1],Structure (SMILES)
1,8.2,O=C(O)C1Cc2cc3c(-c4ccccc4F)noc3c(Cl)c2O1 (stereo in doubt; 15k)
2,8.1,O=C(O)C1Cc2cc3c(-c4ccccc4F)noc3c(Cl)c2O1 (stereo in doubt; 29)
3,3.2,O=C(O)C1Cc2cc3c(-c4ccccc4F)noc3c(Cl)c2O1 (stereo in doubt; 30) [listing 2 of 2 here]

# Tested on: Mus musculus
# Assay: Na+ excretion mequiv/kg in saline-loaded mice administered at a dose 250 […] perorally
# Assay type: ADME, organism-based
# Details: in vivo, po
# Procedure, shortened: as §3
row,Na+ excretion [m equiv kg-1],Structure (SMILES)
1,7.7,O=C(O)COc1ccc(C(=O)c2cccs2)c(Cl)c1Cl

# Tested on: Mus musculus
# Assay: Na+ excretion mequiv /kg in saline-loaded mice administered at a dose 50 […] perorally
# Assay type: ADME, organism-based
# Details: in vivo, po
# Procedure, shortened: as §3
row,Na+ excretion [m equiv kg-1],Structure (SMILES)
1,11.9,O=C(O)C1Cc2cc3c(-c4ccccc4F)noc3c(Cl)c2O1 (stereo in doubt; 15k)
2,13.2,O=C(O)C1Cc2cc3c(-c4ccccc4F)noc3c(Cl)c2O1 (stereo in doubt; 29)
3,3.5,O=C(O)C1Cc2cc3c(-c4ccccc4F)noc3c(Cl)c2O1 (stereo in doubt; 30) [listing 2 of 2 here]

# Organism: Canis familiaris
# Assay: Urate excreted in female dogs during 0-6 hr
# Assay type: ADME, organism-based, Canis lupus familiaris
# Details: dog, in vivo
# Procedure, shortened: as §5
row,Excretion [mg/kg],Structure (SMILES)
1,1.25,O=C(O)C1Cc2cc3c(-c4ccccc4F)noc3c(Cl)c2O1 (stereo in doubt; 30) [listing 2 of 2 here]

# Tested on: Canis familiaris
# Assay: Na+ excretion mequiv /kg in 6 conscious female dogs administered perorally during 0-6 hr
# Assay type: ADME, organism-based, Canis lupus familiaris
# Details: dog, in vivo, po
# Procedure, shortened: as §5
row,Na+ excretion [m equiv kg-1],Structure (SMILES)
1,8.18,O=C(O)C1Cc2cc3c(-c4ccccc4F)noc3c(Cl)c2O1 (stereo in doubt; 15k)

# Tested on: Mus musculus
# Assay: Na+ excretion mequiv/kg in saline-loaded mice administered at a dose 50 […] perorally
# Assay type: ADME, organism-based
# Details: in vivo, po
# Procedure, shortened: as §3
row,Na+ excretion [m equiv kg-1],Structure (SMILES)
1,6.3,O=C(O)COc1ccc(C(=O)c2cccs2)c(Cl)c1Cl

# Tested on: Canis familiaris
# Assay: ED5(natriuretic potency) is the oral dose(mg/kg) required to produce an excretion of 5 milliequivalents of Na+per kilogram during 0-6 hr in female dogs (Highest dose tested was 30 mg/kg)
# Assay type: functional, Canis lupus familiaris
# Details: 30 mg/kg
# Procedure, shortened: (§6)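 Female dogs, conscious, one oral dose per dog per experiment. Urine collected and centrifuged; venous plasma drawn at each collection time. Samples assayed for Na+, K+, Cl-, urate and glucose by standard methods. Cumulative Na+ output expressed as mequiv/kg over 6 h, at least two dogs/dose. ED5 read from regression of Na+ excretion against log dose.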
row,Structure (SMILES),ED5 [mg/kg]
1,O=C(O)C1Cc2cc3c(-c4ccccc4F)noc3c(Cl)c2O1 (stereo in doubt; 15k),0.6
2,O=C(O)C1Cc2cc3c(-c4ccccc4F)noc3c(Cl)c2O1 (stereo in doubt; 29),0.71

# Tested on: not listed separately
# Assay: Urate excreted in 6 Cebus monkey''s during 0-6 hr
# Assay type: ADME
# Details: in vivo
# Procedure, shortened: as §2
row,Excretion [mg/kg],Structure (SMILES)
1,8.32,O=C(O)C1Cc2cc3c(-c4ccccc4F)noc3c(Cl)c2O1 (stereo in doubt; 30) [listing 2 of 2 here]

# Tested on: Mus musculus
# Assay: Na+ excretion mequiv[…] in saline-loaded mice administered at a dose 10 […] perorally* -significantly different from control(p<0.05) and Duncan's test
# Assay type: ADME, organism-based
# Details: in vivo, po
# Procedure, shortened: as §3
row,Na+ excretion [mequiv/kg],Structure (SMILES)
1,5.9,C=C(CC)C(=O)c1ccc(OCC(=O)O)c(Cl)c1Cl [ETHACRYNIC ACID]

# Tested on: Mus musculus
# Assay: Na+ excretion mequiv /kg in saline-loaded mice administered at a dose 2 […] perorally
# Assay type: ADME, organism-based
# Details: in vivo, po
# Procedure, shortened: as §3
row,Na+ excretion [m equiv kg-1],Structure (SMILES)
1,4.2,O=C(O)C1Cc2cc3c(-c4ccccc4F)noc3c(Cl)c2O1 (stereo in doubt; 15k)
2,5.5,O=C(O)C1Cc2cc3c(-c4ccccc4F)noc3c(Cl)c2O1 (stereo in doubt; 29)
3,2.8,O=C(O)C1Cc2cc3c(-c4ccccc4F)noc3c(Cl)c2O1 (stereo in doubt; 30) [listing 2 of 2 here]

# Tested on: Mus musculus
# Assay: Na+ excretion mequiv/kg in saline-loaded mice administered at a dose 2 […] perorally
# Assay type: ADME, organism-based
# Details: in vivo, po
# Procedure, shortened: as §3
row,Na+ excretion [mequiv/kg],Structure (SMILES)
1,2.9,C=C(CC)C(=O)c1ccc(OCC(=O)O)c(Cl)c1Cl [ETHACRYNIC ACID]

# Tested on: Rattus norvegicus
# Assay: ED2(natriuretic potency) is the oral dose(mg/kg) required to produce an excretion of 2 milliequivalents of Na+per kilogram during 0-4 hr in female rats (Highest dose tested was 100 mg/kg); Inactive
# Assay type: functional, organism-based
# Parameters: dose 100 mg/kg
# Details: not given
# Procedure, shortened: as §4
row,Structure (SMILES),ED2
1,CCOC(=O)C1Cc2cc3c(-c4ccccc4F)noc3c(Cl)c2O1 (stereo not given),inactive
2,N#CC1Cc2cc3c(-c4ccccc4F)noc3c(Cl)c2O1 (stereo not given),inactive

# Organism: Canis familiaris
# Assay: urate excreted in female dogs during 0-6 hr
# Assay type: ADME, organism-based, Canis lupus familiaris
# Details: dog, in vivo
# Procedure, shortened: as §5
row,Excretion [mg/kg],Structure (SMILES)
1,0.82,O=C(O)C1Cc2cc3c(-c4ccccc4F)noc3c(Cl)c2O1 (stereo in doubt; 15k)
2,1.32,O=C(O)C1Cc2cc3c(-c4ccccc4F)noc3c(Cl)c2O1 (stereo in doubt; 29)

# Organism: Canis familiaris
# Assay: urate excreted in 6 female dogs during 0-6 hr
# Assay type: ADME, organism-based, Canis lupus familiaris
# Details: dog, in vivo
# Procedure, shortened: as §5
row,Excretion [mg/kg],Structure (SMILES)
1,0.8,O=C(O)COc1ccc(C(=O)c2cccs2)c(Cl)c1Cl

# Tested on: Canis familiaris
# Assay: ED5(natriuretic potency) is the oral dose(mg/kg) required to produce an excretion of 5 milliequivalents of Na+per kilogram during 0-6 hr in female dogs (Highest dose tested was 30 mg/kg); Inactive
# Assay type: functional, organism-based
# Parameters: dose 30 mg/kg
# Details: Canis lupus familiaris
# Procedure, shortened: as §6
row,Structure (SMILES),ED5
1,O=C(O)C1Cc2cc3c(-c4ccccc4F)noc3c(Cl)c2O1 (stereo in doubt; 30) [listing 1 of 2 here],inactive

# Tested on: Canis familiaris
# Assay: Na+ excretion mequiv/kg in 6 conscious female dogs administered perorally during 0-6 hr
# Assay type: ADME, organism-based, Canis lupus familiaris
# Details: dog, in vivo, po
# Procedure, shortened: as §5
row,Na+ excretion [m equiv kg-1],Structure (SMILES)
1,1.54,O=C(O)COc1ccc(C(=O)c2cccs2)c(Cl)c1Cl

# Tested on: Mus musculus
# Assay: Na+ excretion mequiv[…] in saline-loaded mice administered at a dose 10 […] perorally
# Assay type: ADME, organism-based
# Details: in vivo, po
# Procedure, shortened: as §3
row,Na+ excretion [mequiv/kg],Structure (SMILES)
1,3.2,C=C(CC)C(=O)c1ccc(OCC(=O)O)c(Cl)c1Cl [ETHACRYNIC ACID]
